Assay results pooled from the literature.
Lines come from different studies, so protocols differ.
Target: Serine/threonine-protein kinase TAO3 (TAOK3, Homo sapiens, UniProt Q9H2K8)
One construct used (Q9H2K8 1-898): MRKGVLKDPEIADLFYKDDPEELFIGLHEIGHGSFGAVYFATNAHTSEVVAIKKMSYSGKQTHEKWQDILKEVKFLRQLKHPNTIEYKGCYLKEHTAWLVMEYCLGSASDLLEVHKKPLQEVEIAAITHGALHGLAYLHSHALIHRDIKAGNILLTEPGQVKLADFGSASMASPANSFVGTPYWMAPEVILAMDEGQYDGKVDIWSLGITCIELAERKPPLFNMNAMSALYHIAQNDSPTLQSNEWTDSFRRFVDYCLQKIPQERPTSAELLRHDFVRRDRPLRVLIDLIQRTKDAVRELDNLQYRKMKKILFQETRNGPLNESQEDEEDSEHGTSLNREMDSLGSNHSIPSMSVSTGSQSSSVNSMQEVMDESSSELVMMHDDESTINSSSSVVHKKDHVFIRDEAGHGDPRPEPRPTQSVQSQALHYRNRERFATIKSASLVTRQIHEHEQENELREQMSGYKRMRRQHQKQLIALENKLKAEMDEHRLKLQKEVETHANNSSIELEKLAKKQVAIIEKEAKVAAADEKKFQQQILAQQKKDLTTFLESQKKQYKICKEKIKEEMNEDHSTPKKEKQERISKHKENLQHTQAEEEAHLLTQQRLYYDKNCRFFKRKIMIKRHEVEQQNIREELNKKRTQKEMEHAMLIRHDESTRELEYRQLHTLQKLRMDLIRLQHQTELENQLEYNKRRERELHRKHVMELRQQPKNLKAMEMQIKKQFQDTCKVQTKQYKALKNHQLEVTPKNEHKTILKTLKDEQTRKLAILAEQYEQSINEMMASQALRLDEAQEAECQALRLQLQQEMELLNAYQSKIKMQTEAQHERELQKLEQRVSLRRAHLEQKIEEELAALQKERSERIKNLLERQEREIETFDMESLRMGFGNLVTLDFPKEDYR

Structure (SMILES) | test | conditions | measurement | result
Clc1ccc(Nc2nnc(Cc3ccncc3)c3ccccc23)cc1 | cell-free assay | 0.5 µM | remaining signal | 99.9%
Cc1nccc(COC(=O)N2C[C@@H]3[C@@H](CNC(=O)c4ccc5[nH]nnc5c4)[C@@H]3C2)n1 | cell-free assay, competition with immobilised ligand | 1 µM | remaining binding | 83%
CC(C)(C)c1nc2c(s1)c1nc(N)ncc1c1ccc(NS(=O)(=O)c3c(F)cccc3F)c(F)c12 | enzyme activity, inhibitor, radiometric | 1 µM | remaining activity | 87%
O=C1Nc2ccc(Cl)cc2C1=Cc1cc(Cl)c(O)c(Cl)c1 | cell-free assay | 0.5 µM | remaining signal | 50.6%
CN(C)C(=O)Cn1cc(-c2nc(C3(c4ccc(-c5cnc(N)nc5)cc4)CC3)no2)cn1 | cell-free assay, competition with immobilised ligand | 1 µM | remaining binding | 67%
Cc1ccc(NC(=O)c2ccc(C)c(C(F)(F)F)c2)cc1C#Cc1nn(C2CCC(O)CC2)c2ncnc(N)c12 (stereo not shown) | cell-free assay | 10 µM | remaining signal | 2%
O=C(Nc1cnn(-c2csc(C(=O)NC3COC3)c2)c1)Nc1c(F)cccc1Cl | enzyme activity, inhibitor | 5 µM | remaining activity | 90.2%
O=C(Nc1ccc(Oc2ccc(F)cc2)cc1)N1CCc2ncccc2[C@H]1c1ccc(F)cc1 | cell-free assay, competition with immobilised ligand | 1 µM | remaining binding | 92%
Nc1ncnc2occ(-c3ccc(NC(=O)Nc4cc(C(F)(F)F)ccc4F)cc3)c12 | cell-free assay, inhibitor | 20 µM | remaining signal | 0.05%
O=C(O)c1cc(-c2ccc(C3CCNCC3)cc2)c2ccc(-c3ccc(C(F)(F)F)cc3)cc2c1 | cell-free assay, competition with immobilised ligand | 1 µM | remaining binding | 100%
Cc1ccc(Nc2nccc(N(C)c3ccc4c(C)n(C)nc4c3)n2)cc1S(N)(=O)=O | enzyme activity, inhibitor | 0.3 µM | inhibition | 60%
CCC(=N\O)/C(C)=C/c1ccc(F)cc1 | cell-free assay, competition with immobilised ligand | 1 µM | remaining binding | 86%
COc1cc2c(Nc3ccc(Br)cc3F)ncnc2cc1OCC1CCN(C)CC1 | cell-free assay | 0.5 µM | remaining signal | 98.4%
CCCOc1ccc(OC)c(F)c1C(=O)c1ccc(C(=O)N[C@@H]2CNC[C@H]2NC(=O)c2ccc3[nH]ncc3c2)cc1 | enzyme activity, inhibitor | 10 µM | remaining activity | 81%
CCN(CC)CCNC(=O)c1c(C)[nH]c(/C=C2\C(=O)Nc3ccc(F)cc32)c1C | cell-free assay | 0.5 µM | remaining signal | 82.9%
O=[N+]([O-])c1cccc2[nH]c(CNc3nc(N4CCOCC4)nc4c3ncn4-c3ccsc3)nc12 | binding, competition with immobilised ligand | 10 µM | binding vs control | 85%
COCCOc1nc(-c2ccc(Cl)nc2)nc2c1CN(C(=O)c1ncn3ccccc13)CC2 | cell-free assay, competition with immobilised ligand | 0.1 µM | remaining binding | 100%
Cc1ccc(C(=O)Nc2ccc(CN3CCN(C)CC3)c(C(F)(F)F)c2)cc1C#Cc1cnc2cccnn12 | enzyme activity, inhibitor | 23.5 nM | remaining activity | 28%
CCN(CC)c1ccc(C2=NNC(=O)CC2C)cc1[N+](=O)[O-] (stereo not shown) | enzyme activity, inhibitor | 10 µM | remaining activity | 95%
COc1cc(-c2cc(-c3ccc(N4CCNCC4)cc3)cnc2C)cc(OC)c1OC | enzyme activity, inhibitor | 0.1 µM | inhibition | 3%
C#Cc1cccc(Nc2ncnc3cc(OCCOC)c(OCCOC)cc23)c1 | cell-free assay | 0.5 µM | remaining signal | 106%
CCOCCn1cc(C(=O)Nc2ccc(-n3nc(-c4cccnc4)cc3C(F)(F)F)cn2)ccc1=O | cell-free assay, competition with immobilised ligand | 1 µM | remaining binding | 66%
